Measurements: ChEMBL document CHEMBL3272325, “Structure-activity relationships of dimeric Catharanthus alkaloids. 1. Deacetylvinblastine amide (vindesine) sulfate” (J Med Chem, 1978)

Experiments:
B16 [1] = assay: Antitumor activity against mouse B16 cells allografted in B6D2F1 mouse assessed as increase in life span at 1.08 mg/kg/day, ip administered on day 5, 9 and 13 measured for 56 days relative to untreated control; format: functional; conditions: route intraperitoneal
How it was run: (§1)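 Male B6D2F1 mice implanted ip on day 0 with 0.25 mL of a 20% (w/v) B16 melanoma brei. Alkaloid sulfate salts given ip on days 1, 5, 9 or on days 5, 9, 13, groups of 10, against 30 untreated controls. Read-outs: median survival time with range of individual deaths, and percent increase in life span, with survivors counted on day 56.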

[2] = Toxicity in ip dosed mouse allografted with mouse P1534(J) cells administered from day 1 to day 9; format: organism-based; conditions: in vivo, read-out: MNTD
How it was run: (§2)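 P1534(J) leukemia implanted subcutaneously in mice. Sulfate salts given ip daily on days 1-9. Read-out was percent inhibition of tumor growth relative to untreated controls. The highest nontoxic dose was recorded.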

Rhesus monkey [3] = assay: Neurotoxicity in iv dosed monkey assessed as peripheral neuropathy; format: toxicity, organism-based, Macaca mulatta; conditions: in vivo
Rhesus monkey [4] = assay: Neurotoxicity in iv dosed monkey assessed as peripheral neuropathy; conditions: in vivo
B16 [5] = assay: Antitumor activity against mouse B16 cells allografted in B6D2F1 mouse assessed as increase in life span at 0.389 mg/kg/day, ip administered on day 5, 9 and 13 measured for 56 days relative to untreated control; format: functional; conditions: route intraperitoneal; how it was run: as §1
B16 [6] = assay: Antitumor activity against mouse B16 cells allografted in B6D2F1 mouse assessed as mean survival time at 1.8 mg/kg/day, ip administered on day 1, 5 and 9 (reference value: 20.0 days); format: functional; conditions: route intraperitoneal; how it was run: as §1
B16 [7] = assay: Antitumor activity against mouse B16 cells allografted in B6D2F1 mouse assessed as mean survival time at 1.08 mg/kg/day, ip administered on day 5, 9 and 13 (reference value: 20.0 days); format: functional; conditions: route intraperitoneal; how it was run: as §1
B16 [8] = assay: Antitumor activity against mouse B16 cells allografted in B6D2F1 mouse assessed as mean survival time at 1.08 mg/kg/day, ip administered on day 1, 5 and 9 (reference value: 20.0 days); format: functional; conditions: route intraperitoneal; how it was run: as §1
B16 [9] = assay: Antitumor activity against mouse B16 cells allografted in C57Bl/6 mouse assessed as increase in life span at 0.9 mg/kg/day, ip administered on day 1, 5 and 9 measured for 61 days relative to control; format: functional; conditions: route intraperitoneal
How it was run: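 C57BL/6 mice implanted ip with 0.5 mL of B16 melanoma brei. Alkaloid sulfate salts given ip on days 1, 5, 9 or on days 5, 9, 13. Percent increase in life span measured against controls; experiment ended at 61 days.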

B16 [10] = assay: Antitumor activity against mouse B16 cells allografted in B6D2F1 mouse assessed as mean survival time at 0.389 mg/kg/day, ip administered on day 5, 9 and 13 (reference value: 20.0 days); format: functional; conditions: route intraperitoneal; how it was run: as §1
P388 [11] = assay: Antitumor activity against mouse P388 cells allografted in mouse assessed as increase in life span at 1.8 mg/kg/day, ip after 1 day; format: functional; conditions: 24 h, route intraperitoneal
How it was run: (§3)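 P388 ascites implanted ip in mice, 10 animals per group. Sulfate salts given ip either daily on days 1-9 or as a single dose on day 1. Median life span was calculated using all deaths and survivors. Percent increase in life span was taken over untreated controls. The highest nontoxic dose was noted.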

Homo sapiens = assay: Neurotoxicity in human assessed as neutropenia at 3 to 4 mg/m'2, iv once weekly dosed through push technique; format: toxicity, organism-based; conditions: in vivo
B16 [12] = assay: Antitumor activity against mouse B16 cells allografted in B6D2F1 mouse assessed as mean survival time at 0.648 mg/kg/day, ip administered on day 5, 9 and 13 (reference value: 20.0 days); format: functional; conditions: route intraperitoneal; how it was run: as §1
P388 [13] = assay: Antitumor activity against mouse P388 cells allografted in mouse assessed as increase in life span at 0.6 mg/kg/day, ip administered from day 1 to day 9 relative to untreated control; format: functional; conditions: route intraperitoneal; how it was run: as §3
B16 [14] = assay: Antitumor activity against mouse B16 cells allografted in B6D2F1 mouse assessed as mean survival time at 1.8 mg/kg/day, ip administered on day 5, 9 and 13 (reference value: 20.0 days); format: functional; conditions: route intraperitoneal; how it was run: as §1
P388 [15] = assay: Antitumor activity against mouse P388 cells allografted in mouse assessed as increase in life span at 6 mg/kg/day, ip after 1 day; format: functional; conditions: 24 h, route intraperitoneal; how it was run: as §3
P388 [16] = assay: Antitumor activity against mouse P388 cells allografted in mouse assessed as increase in life span at 0.9 mg/kg/day, ip administered from day 1 to day 9 relative to untreated control; format: functional; conditions: route intraperitoneal; how it was run: as §3
[17] = Antitumor activity against mouse P1534(J) cells allografted in mouse assessed as tumor growth inhibition at 0.2 mg/kg/day, ip administered from day 1 to day 9 relative to unreated control; format: functional; conditions: P1534J, route intraperitoneal, read-out: TGI; how it was run: as §2
B16 [18] = assay: Antitumor activity against mouse B16 cells allografted in B6D2F1 mouse assessed as mean survival time at 3 mg/kg/day, ip administered on day 5, 9 and 13 (reference value: 20.0 days); format: functional; conditions: route intraperitoneal; how it was run: as §1
P388 [19] = assay: Antitumor activity against mouse P388 cells allografted in mouse assessed as increase in life span at 4 mg/kg/day, ip after 1 day; format: functional; conditions: 24 h, route intraperitoneal; how it was run: as §3
P388 [20] = assay: Antitumor activity against mouse P388 cells allografted in mouse assessed as increase in life span at 0.4 mg/kg/day, ip administered from day 1 to day 9 relative to untreated control; format: functional; conditions: route intraperitoneal; how it was run: as §3
B16 [21] = assay: Antitumor activity against mouse B16 cells allografted in B6D2F1 mouse assessed as mean survival time at 0.648 mg/kg/day, ip administered on day 1, 5 and 9 (reference value: 20.0 days); format: functional; conditions: route intraperitoneal; how it was run: as §1
[22] = Acute toxicity in rat; format: organism-based; conditions: in vivo
[23] = Antitumor activity against mouse P1534(J) cells allografted in mouse assessed as tumor growth inhibition at 0.25 mg/kg/day, ip administered from day 1 to day 9 relative to unreated control; format: functional; conditions: P1534J, route intraperitoneal, read-out: TGI
How it was run: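 P1534(J) leukemia implanted subcutaneously in mice; sulfate salts given ip on days 1-9. Read-out is percent inhibition of tumor growth versus untreated controls.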

P388 [24] = assay: Antitumor activity against mouse P388 cells allografted in mouse assessed as increase in life span at 13.5 mg/kg/day, ip after 1 day; format: functional; conditions: 24 h, route intraperitoneal
[25] = Antitumor activity against mouse Gardner lymphosarcoma cell allografted in mouse at 0.2 to 0.3 mg/kg/day, ip; format: functional; conditions: route intraperitoneal
How it was run: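 Ridgeway osteogenic sarcoma and Gardner lymphosarcoma in mice, with sulfate salts given ip daily on days 1-9. Tumor growth inhibition versus controls scored in bands: +++ = 75-100%, ++ = 50-75%, ± = under 25%.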

B16 [26] = assay: Antitumor activity against mouse B16 cells allografted in B6D2F1 mouse assessed as mean survival time at 3 mg/kg/day, ip administered on day 1, 5 and 9 (reference value: 20.0 days); format: functional; conditions: route intraperitoneal; how it was run: as §1
P388 [27] = assay: Antitumor activity against mouse P388 cells allografted in mouse assessed as increase in life span at 2.7 mg/kg/day, ip after 1 day; format: functional; conditions: 24 h, route intraperitoneal; how it was run: as §3
B16 [28] = assay: Antitumor activity against mouse B16 cells allografted in B6D2F1 mouse assessed as mean survival time at 0.389 mg/kg/day, ip administered on day 1, 5 and 9 (reference value: 20.0 days); format: functional; conditions: route intraperitoneal; how it was run: as §1
B16 [29] = assay: Antitumor activity against mouse B16 cells allografted in B6D2F1 mouse assessed as increase in life span at 0.389 mg/kg/day, ip administered on day 1, 5 and 9 measured for 56 days relative to untreated control; format: functional; conditions: route intraperitoneal; how it was run: as §1

For CC[C@]1(O)C[C@@H]2CN(CCc3c([nH]c4ccccc34)[C@@](C(=O)OC)(c3cc4c(cc3OC)N(C)[C@H]3[C@@](O)(C(N)=O)[C@H](O)[C@]5(CC)C=CCN6CC[C@]43[C@@H]65)C2)C1.O=S(=O)(O)O [VINDESINE SULFATE], the ILS at 1.08 mg/kg/day (B16 [1]) was 58%, the MTD [2] was 0.25 mg/kg/day and the Activity (Rhesus monkey [3]) was “Non-toxic”. The Activity (Rhesus monkey [4]) was “Non-toxic”, the ILS at 0.389 mg/kg/day (B16 [5]) was 25% and the MST (B16 [6]) was 48.5 days. The MST (B16 [7]) was 31.5 days, the MST (B16 [8]) was 42 days and the ILS at 0.9 mg/kg/day (B16 [9]) was 60%. The MST (B16 [10]) was 25 days, the ILS at 1.8 mg/kg/day (P388 [11]) was 54% and the Activity (Homo sapiens) was “Toxic”. The MST (B16 [12]) was 27 days, the ILS at 0.6 mg/kg/day (P388 [13]) was 213% and the MST (B16 [14]) was 39 days. It also gave an ILS at 6 mg/kg/day (P388 [15]) of 109%, an ILS at 0.9 mg/kg/day (P388 [16]) of 177% and an inhibition in vivo at 0.2 mg/kg/day [17] of 74%. For the same molecule, the MST (B16 [18]) was 29.5 days, the ILS at 4 mg/kg/day (P388 [19]) was 77% and the ILS at 0.4 mg/kg/day (P388 [20]) was 172%. It also gave an MST (B16 [21]) of 35 days, an LD50 [22] of 2 mg/kg and an inhibition in vivo at 0.25 mg/kg/day [23] of 100%. The ILS at 13.5 mg/kg/day (P388 [24]) was 231%, the TGI [25] was 75% and the MST (B16 [26]) was 47.5 days. It also gave an ILS at 2.7 mg/kg/day (P388 [27]) of 95%, an MST (B16 [28]) of 37 days and an ILS at 0.389 mg/kg/day (B16 [29]) of 85%.
